Test [1] relates to BT-474. The experiment in a line: Induction of apoptosis in human BT474 cells assessed as cleavage of 89 kDa PARP at 1 uM after 24 hrs by Western blotting. In kind it is functional, cell-based. Summed up:
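BT474 cells treated at various doses; lysates immunoblotted with PARP antibody, scoring cleaved 89 kDa fragment.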
(Immunoblotting shows a protein as a band on a membrane.)

Test [2] relates to BT-474. The experiment in a line: Induction of apoptosis in human BT474 cells at 10 uM after 24 hrs by […] staining. In kind it is functional. The method in brief: (§1)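 BT474 cells treated 24 h at various doses; apoptotic nuclei scored by Hoechst staining; means ± SD of four independent experiments versus untreated cells.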
Test [3] has as its target Focal adhesion kinase 1 (Homo sapiens) (UniProt Q05397). The experiment in a line: Inhibition of FAK-Y397 phosphorylation in human BT474 cells at 100 uM by Western blotting. Type of test: cell-based. The conditions noted are these: BT-474, TDE = time-dependent effect. The method in brief:
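BT474 cells given 100 μM for 1–24 h; Y397-FAK and total FAK normalized to β-actin by densitometry, expressed relative to untreated; three independent experiments, mean ± SE.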

The subject of test [4] is BT-474. The experiment in a line: Inhibition of human BT474 cells adhesion on collagen coated plates at 100 uM after 3 hrs by crystal violet staining.
In test [5] the test system is BT-474. The experiment in a line: Effect on human BT474 cell survival assessed as cell detachment at 10 uM after 24 hrs by hemocytometer. Type of test: functional. The method in brief: (§2)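 BT474 cells treated at a range of doses; detached cells counted on a hemacytometer; means ± standard errors of three independent experiments, versus untreated cells.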
The test system of test [6] is BT-474. The experiment in a line: Effect on human BT474 cell survival assessed as cell detachment at 50 uM after 24 hrs by hemocytometer. Type of test: functional. The method in brief: as §2
The target of test [7] is Focal adhesion kinase 1 (Homo sapiens) (UniProt Q05397). The experiment in a line: Inhibition of total FAK phosphorylation in human BT474 cells at 100 uM by Western blotting. The conditions noted are these: BT-474, TDE = time-dependent effect. Type of test: cell-based. Summed up: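 BT474 lysates immunoprecipitated with FAK antibody, blotted with phosphotyrosine antibody, then stripped and reprobed for FAK.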

In test [8] the test system is BT-474. The experiment in a line: Induction of apoptosis in human BT474 cells assessed as presence of apoptotic nuclei at 20 uM after 24 hrs by […] staining. In kind it is functional, cell-based. Summed up: as §1
Test [9] concerns BT-474. The experiment in a line: Induction of apoptosis in human BT474 cells at 20 uM after 24 hrs by […] staining. In kind it is functional. The method in brief:
as §1

Calls of active or inactive are those of the source. No cut-off for these calls is given here.

Sequence of Focal adhesion kinase 1 (Homo sapiens) (Q05397 2-1052 limits assumed): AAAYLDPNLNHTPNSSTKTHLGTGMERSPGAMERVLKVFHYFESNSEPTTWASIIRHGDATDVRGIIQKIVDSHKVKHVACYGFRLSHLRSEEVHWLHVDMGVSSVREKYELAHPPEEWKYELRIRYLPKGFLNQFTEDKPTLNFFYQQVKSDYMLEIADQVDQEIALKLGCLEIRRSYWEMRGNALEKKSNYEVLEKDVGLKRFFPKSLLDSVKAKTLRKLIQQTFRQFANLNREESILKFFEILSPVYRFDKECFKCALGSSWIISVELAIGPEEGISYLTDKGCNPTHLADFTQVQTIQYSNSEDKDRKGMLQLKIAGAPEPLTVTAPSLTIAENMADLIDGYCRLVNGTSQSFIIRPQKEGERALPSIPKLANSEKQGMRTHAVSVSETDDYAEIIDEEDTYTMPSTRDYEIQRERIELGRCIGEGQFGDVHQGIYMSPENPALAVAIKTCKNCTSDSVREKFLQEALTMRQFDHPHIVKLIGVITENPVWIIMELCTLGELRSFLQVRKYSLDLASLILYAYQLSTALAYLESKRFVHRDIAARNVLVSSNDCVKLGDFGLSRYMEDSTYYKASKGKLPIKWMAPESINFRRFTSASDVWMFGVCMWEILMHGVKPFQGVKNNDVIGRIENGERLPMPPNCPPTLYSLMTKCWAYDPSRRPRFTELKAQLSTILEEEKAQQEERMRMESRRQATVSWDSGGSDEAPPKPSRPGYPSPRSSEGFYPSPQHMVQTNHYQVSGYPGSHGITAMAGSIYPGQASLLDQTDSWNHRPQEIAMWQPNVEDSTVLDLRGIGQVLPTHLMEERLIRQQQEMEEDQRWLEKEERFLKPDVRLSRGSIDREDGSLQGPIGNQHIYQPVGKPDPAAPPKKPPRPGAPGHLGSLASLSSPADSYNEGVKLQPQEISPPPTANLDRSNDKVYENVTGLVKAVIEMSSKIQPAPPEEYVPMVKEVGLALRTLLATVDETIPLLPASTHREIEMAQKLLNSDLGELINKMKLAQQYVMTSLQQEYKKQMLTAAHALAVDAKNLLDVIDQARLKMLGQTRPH

Regarding `CNC(=O)c1ccccc1Nc1nc(Nc2ccc(N3CCOCC3)cc2OC)ncc1Cl`, the outcome in test [1], in test [4] and in test [8] was Active. The Activity in test [2] was 35%; in test [3] it was “tde”; in test [5] it was 30%; in test [6], over 80%; in [7], “tde”; in [9], 69%.

Source of the values: ChEMBL document CHEMBL1140207, “A small molecule inhibitor, 1,2,4,5-benzenetetraamine tetrahydrochloride, targeting the y397 site of focal adhesion kinase decreases tumor growth” (J Med Chem, 2008).
